Measurements taken from ChEMBL document CHEMBL4689842, “EUbOPEN Chemogenomics Library wave 1” (2021).
Where “and” joins values, the source holds several entries; their conditions need not be identical. Identical values can stand only once.

Tested on: HEK-293T
Assay: Multiplex assay against HEK293T;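 for Population Tubulin-Different-Phenotype (%): share of the cells with healthy nuclei that show this phenotype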
Format: toxicity, cell-based
Details: human
Outline: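 Cells stained live at seeding with Hoechst33342, BioTracker Green Microtubule Cytoskeleton Dye, MitoTracker Red and Annexin V Alexa Fluor 680 were imaged on a CQ1 microscope at 37°C and 5% CO2 after compound addition. Their classification by CellPathfinder machine-learning gating ran from Hoechst high-intensity objects versus normal cells, to healthy, pyknosed or fragmented nuclei among normal cells, to mitotic or apoptotic among pyknosed cells. Tubulin, mitochondrial-mass and membrane-permeability phenotypes are per cents of healthy-nucleus cells.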

[1] = 12 h, 1 µM, compound concentration 1 uM, replicate 1
[2] = 12 h, 1 µM, compound concentration 1 uM, replicate 2
[3] = 12 h, 10 µM, compound concentration 10 uM, replicate 1
[4] = 12 h, 10 µM, compound concentration 10 uM, replicate 2
[5] = 24 h, 1 µM, compound concentration 1 uM, replicate 1
[6] = 24 h, 1 µM, compound concentration 1 uM, replicate 2
[7] = 24 h, 10 µM, compound concentration 10 uM, replicate 1
[8] = 24 h, 10 µM, compound concentration 10 uM, replicate 2
[9] = 48 h, 1 µM, compound concentration 1 uM, replicate 1
[10] = 48 h, 1 µM, compound concentration 1 uM, replicate 2
[11] = 48 h, 10 µM, compound concentration 10 uM, replicate 1
[12] = 48 h, 10 µM, compound concentration 10 uM, replicate 2

## CCc1cccc(CC)c1NC(=O)c1nn(C)c2c1CCc1cnc(Nc3ccc(C(=O)NC4CCN(C)CC4)cc3OC(F)(F)F)nc1-2
[1]
  Population Apoptotic (%): 66%
  Population Fragmented Nuclei (%): 8%
  Population Healthy Nuclei (%): 46%
  Population Hoechst High Intensity Objects (%): 11%
  Population Membrane Permeable-Phenotype (%): 3%
  Population Mitochondria Different-Phenotype (%): 93%
  Population Mitotic Cells (%): 33%
  Population Normal (%): 88%
  Population Pyknosed Nuclei (%): 45%
  Population Tubulin-Different-Phenotype (%): 68%
  Total Cell Count: 312
[2]
  Population Apoptotic (%): 28%
  Population Fragmented Nuclei (%): 4%
  Population Healthy Nuclei (%): 39%
  Population Hoechst High Intensity Objects (%): 4%
  Population Membrane Permeable-Phenotype (%): 2%
  Population Mitochondria Different-Phenotype (%): 57%
  Population Mitotic Cells (%): 71%
  Population Normal (%): 95%
  Population Pyknosed Nuclei (%): 56%
  Population Tubulin-Different-Phenotype (%): 62%
  Total Cell Count: 251
[3]
  Population Apoptotic (%): 80%
  Population Fragmented Nuclei (%): 11%
  Population Healthy Nuclei (%): 31%
  Population Hoechst High Intensity Objects (%): 11%
  Population Membrane Permeable-Phenotype (%): 0%
  Population Mitochondria Different-Phenotype (%): 98%
  Population Mitotic Cells (%): 19%
  Population Normal (%): 88%
  Population Pyknosed Nuclei (%): 57%
  Population Tubulin-Different-Phenotype (%): 98%
  Total Cell Count: 300
[4]
  Population Apoptotic (%): 73%
  Population Fragmented Nuclei (%): 4%
  Population Healthy Nuclei (%): 16%
  Population Hoechst High Intensity Objects (%): 7%
  Population Membrane Permeable-Phenotype (%): 4%
  Population Mitochondria Different-Phenotype (%): 86%
  Population Mitotic Cells (%): 26%
  Population Normal (%): 92%
  Population Pyknosed Nuclei (%): 78%
  Population Tubulin-Different-Phenotype (%): 86%
  Total Cell Count: 152
[5]
  Population Apoptotic (%): 63%
  Population Fragmented Nuclei (%): 10%
  Population Healthy Nuclei (%): 53%
  Population Hoechst High Intensity Objects (%): 10%
  Population Membrane Permeable-Phenotype (%): 1%
  Population Mitochondria Different-Phenotype (%): 84%
  Population Mitotic Cells (%): 36%
  Population Normal (%): 89%
  Population Pyknosed Nuclei (%): 36%
  Population Tubulin-Different-Phenotype (%): 56%
  Total Cell Count: 342
[6]
  Population Apoptotic (%): 25%
  Population Fragmented Nuclei (%): 2%
  Population Healthy Nuclei (%): 59%
  Population Hoechst High Intensity Objects (%): 4%
  Population Membrane Permeable-Phenotype (%): 3%
  Population Mitochondria Different-Phenotype (%): 52%
  Population Mitotic Cells (%): 74%
  Population Normal (%): 95%
  Population Pyknosed Nuclei (%): 38%
  Population Tubulin-Different-Phenotype (%): 55%
  Total Cell Count: 287
[7]
  Population Apoptotic (%): 74%
  Population Fragmented Nuclei (%): 12%
  Population Healthy Nuclei (%): 42%
  Population Hoechst High Intensity Objects (%): 10%
  Population Membrane Permeable-Phenotype (%): 4%
  Population Mitochondria Different-Phenotype (%): 98%
  Population Mitotic Cells (%): 25%
  Population Normal (%): 89%
  Population Pyknosed Nuclei (%): 45%
  Population Tubulin-Different-Phenotype (%): 98%
  Total Cell Count: 342
[8]
  Population Apoptotic (%): 93%
  Population Fragmented Nuclei (%): 6%
  Population Healthy Nuclei (%): 32%
  Population Hoechst High Intensity Objects (%): 5%
  Population Membrane Permeable-Phenotype (%): 0%
  Population Mitochondria Different-Phenotype (%): 93%
  Population Mitotic Cells (%): 6%
  Population Normal (%): 94%
  Population Pyknosed Nuclei (%): 61%
  Population Tubulin-Different-Phenotype (%): 91%
  Total Cell Count: 158
[9]
  Population Apoptotic (%): 43%
  Population Fragmented Nuclei (%): 14%
  Population Healthy Nuclei (%): 59%
  Population Hoechst High Intensity Objects (%): 12%
  Population Membrane Permeable-Phenotype (%): 0%
  Population Mitochondria Different-Phenotype (%): 57%
  Population Mitotic Cells (%): 56%
  Population Normal (%): 87%
  Population Pyknosed Nuclei (%): 26%
  Population Tubulin-Different-Phenotype (%): 46%
  Total Cell Count: 417
[10]
  Population Apoptotic (%): 27%
  Population Fragmented Nuclei (%): 7%
  Population Healthy Nuclei (%): 69%
  Population Hoechst High Intensity Objects (%): 3%
  Population Membrane Permeable-Phenotype (%): 2%
  Population Mitochondria Different-Phenotype (%): 32%
  Population Mitotic Cells (%): 72%
  Population Normal (%): 96%
  Population Pyknosed Nuclei (%): 23%
  Population Tubulin-Different-Phenotype (%): 43%
  Total Cell Count: 410
[11]
  Population Apoptotic (%): 84%
  Population Fragmented Nuclei (%): 14%
  Population Healthy Nuclei (%): 52%
  Population Membrane Permeable-Phenotype (%): 3%
  Population Mitochondria Different-Phenotype (%): 94%
  Population Mitotic Cells (%): 15%
  Population Pyknosed Nuclei (%): 32%
  Population Tubulin-Different-Phenotype (%): 88%
  Total Cell Count: 339
[12]
  Population Apoptotic (%): 91%
  Population Fragmented Nuclei (%): 8%
  Population Healthy Nuclei (%): 38%
  Population Hoechst High Intensity Objects (%): 13%
  Population Membrane Permeable-Phenotype (%): 6%
  Population Mitochondria Different-Phenotype (%): 93%
  Population Mitotic Cells (%): 8%
  Population Normal (%): 86%
  Population Pyknosed Nuclei (%): 52%
  Population Tubulin-Different-Phenotype (%): 86%
  Total Cell Count: 173

## CN([C@@H](Cc1ccc(OS(=O)(=O)c2cccc3cnccc23)cc1)C(=O)N1CCN(c2ccccc2)CC1)S(=O)(=O)c1cccc2cnccc12
[1]
  Population Apoptotic (%): 32% and 22%
  Population Fragmented Nuclei (%): 26% and 15%
  Population Healthy Nuclei (%): 31% and 38%
  Population Hoechst High Intensity Objects (%): 18% and 15%
  Population Membrane Permeable-Phenotype (%): 34% and 31%
  Population Mitochondria Different-Phenotype (%): 22%
  Population Mitotic Cells (%): 67% and 77%
  Population Normal (%): 81% and 84%
  Population Pyknosed Nuclei (%): 42% and 46%
  Population Tubulin-Different-Phenotype (%): 77% and 86%
  Total Cell Count: 417 and 601
[2]
  Population Apoptotic (%): 15% and 13%
  Population Fragmented Nuclei (%): 2% and 3%
  Population Healthy Nuclei (%): 73%
  Population Hoechst High Intensity Objects (%): 3% and 2%
  Population Membrane Permeable-Phenotype (%): 28% and 27%
  Population Mitochondria Different-Phenotype (%): 34% and 43%
  Population Mitotic Cells (%): 84% and 86%
  Population Normal (%): 96% and 97%
  Population Pyknosed Nuclei (%): 23% and 22%
  Population Tubulin-Different-Phenotype (%): 97%
  Total Cell Count: 993 and 1067
[5]
  Population Apoptotic (%): 39% and 33%
  Population Fragmented Nuclei (%): 22% and 14%
  Population Healthy Nuclei (%): 46% and 51%
  Population Hoechst High Intensity Objects (%): 14% and 13%
  Population Membrane Permeable-Phenotype (%): 20%
  Population Mitochondria Different-Phenotype (%): 50% and 32%
  Population Mitotic Cells (%): 60% and 66%
  Population Normal (%): 85% and 86%
  Population Pyknosed Nuclei (%): 31% and 33%
  Population Tubulin-Different-Phenotype (%): 88% and 94%
  Total Cell Count: 402 and 587
[6]
  Population Apoptotic (%): 11%
  Population Fragmented Nuclei (%): 9% and 3%
  Population Healthy Nuclei (%): 75% and 68%
  Population Hoechst High Intensity Objects (%): 2% and 5%
  Population Membrane Permeable-Phenotype (%): 25% and 18%
  Population Mitochondria Different-Phenotype (%): 40% and 37%
  Population Mitotic Cells (%): 88%
  Population Normal (%): 97% and 94%
  Population Pyknosed Nuclei (%): 15% and 28%
  Population Tubulin-Different-Phenotype (%): 98% and 96%
  Total Cell Count: 1327 and 1023

## CCc1cccc(CC)c1NC(=O)c1nn(C)c2c1CCc1cnc(Nc3ccc(N4CCN(C)CC4)cc3OC)nc1-2
[1]
  Population Apoptotic (%): 27%
  Population Fragmented Nuclei (%): 14%
  Population Healthy Nuclei (%): 18%
  Population Hoechst High Intensity Objects (%): 18%
  Population Membrane Permeable-Phenotype (%): 11%
  Population Mitochondria Different-Phenotype (%): 32%
  Population Mitotic Cells (%): 72%
  Population Normal (%): 81%
  Population Pyknosed Nuclei (%): 67%
  Population Tubulin-Different-Phenotype (%): 75%
  Total Cell Count: 690
[2]
  Population Apoptotic (%): 19%
  Population Fragmented Nuclei (%): 2%
  Population Healthy Nuclei (%): 54%
  Population Hoechst High Intensity Objects (%): 7%
  Population Membrane Permeable-Phenotype (%): 5%
  Population Mitochondria Different-Phenotype (%): 69%
  Population Mitotic Cells (%): 80%
  Population Normal (%): 92%
  Population Pyknosed Nuclei (%): 42%
  Population Tubulin-Different-Phenotype (%): 97%
  Total Cell Count: 922
[3]
  Population Apoptotic (%): 19%
  Population Fragmented Nuclei (%): 11%
  Population Healthy Nuclei (%): 64%
  Population Hoechst High Intensity Objects (%): 14%
  Population Membrane Permeable-Phenotype (%): 13%
  Population Mitochondria Different-Phenotype (%): 12%
  Population Mitotic Cells (%): 80%
  Population Normal (%): 85%
  Population Pyknosed Nuclei (%): 24%
  Population Tubulin-Different-Phenotype (%): 54%
  Total Cell Count: 730
[4]
  Population Apoptotic (%): 5%
  Population Fragmented Nuclei (%): 3%
  Population Healthy Nuclei (%): 89%
  Population Hoechst High Intensity Objects (%): 2%
  Population Membrane Permeable-Phenotype (%): 8%
  Population Mitochondria Different-Phenotype (%): 24%
  Population Mitotic Cells (%): 94%
  Population Normal (%): 97%
  Population Pyknosed Nuclei (%): 6%
  Population Tubulin-Different-Phenotype (%): 57%
  Total Cell Count: 1395
[5]
  Population Apoptotic (%): 39%
  Population Fragmented Nuclei (%): 18%
  Population Healthy Nuclei (%): 17%
  Population Hoechst High Intensity Objects (%): 13%
  Population Membrane Permeable-Phenotype (%): 11%
  Population Mitochondria Different-Phenotype (%): 41%
  Population Mitotic Cells (%): 60%
  Population Normal (%): 86%
  Population Pyknosed Nuclei (%): 63%
  Population Tubulin-Different-Phenotype (%): 68%
  Total Cell Count: 683
[6]
  Population Fragmented Nuclei (%): 3%
  Population Healthy Nuclei (%): 27%
  Population Hoechst High Intensity Objects (%): 12%
  Population Membrane Permeable-Phenotype (%): 3%
  Population Mitochondria Different-Phenotype (%): 92%
  Population Normal (%): 87%
  Population Pyknosed Nuclei (%): 68%
  Population Tubulin-Different-Phenotype (%): 89%
  Total Cell Count: 901
[7]
  Population Apoptotic (%): 27%
  Population Fragmented Nuclei (%): 11%
  Population Healthy Nuclei (%): 77%
  Population Hoechst High Intensity Objects (%): 8%
  Population Membrane Permeable-Phenotype (%): 20%
  Population Mitochondria Different-Phenotype (%): 9%
  Population Mitotic Cells (%): 72%
  Population Normal (%): 91%
  Population Pyknosed Nuclei (%): 10%
  Population Tubulin-Different-Phenotype (%): 65%
  Total Cell Count: 803
[8]
  Population Apoptotic (%): 11%
  Population Fragmented Nuclei (%): 8%
  Population Healthy Nuclei (%): 88%
  Population Hoechst High Intensity Objects (%): 3%
  Population Membrane Permeable-Phenotype (%): 13%
  Population Mitotic Cells (%): 88%
  Population Normal (%): 96%
  Population Pyknosed Nuclei (%): 3%
  Population Tubulin-Different-Phenotype (%): 62%
  Total Cell Count: 1777
